TAAR1 agonist = human TAAR1 agonists, primary screen, Fluo-8 calcium fluorescence, CHO RD-HGA16 cells; Trace amine-associated receptor 1 (Homo sapiens), Q96RJ0; AID 624467, 2012; vehicle wells 0%, saturating PEA agonist 100%; hit rate 0.99% among 360,000; activation, % at 3 µM;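 active = activation above the mean activation of all test compounds in the run plus 3 SD, cut at about 38% in these data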
Target sequence (Q96RJ0 whole entry, looked up): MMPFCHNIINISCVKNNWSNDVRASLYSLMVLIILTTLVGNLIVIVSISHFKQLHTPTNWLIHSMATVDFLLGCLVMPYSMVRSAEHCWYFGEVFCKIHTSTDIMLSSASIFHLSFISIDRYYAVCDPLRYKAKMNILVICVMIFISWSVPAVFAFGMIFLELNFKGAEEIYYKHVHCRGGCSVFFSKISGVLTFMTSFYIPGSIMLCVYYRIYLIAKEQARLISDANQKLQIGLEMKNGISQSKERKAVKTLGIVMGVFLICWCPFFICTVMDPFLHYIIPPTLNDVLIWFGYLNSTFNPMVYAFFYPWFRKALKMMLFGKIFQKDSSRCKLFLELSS
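Test system: RD-HGA16 (CHO) cells co-expressing Gα16 and hTAAR1 | Doses: Single dose, 3 µM | Schedule: 17-24 h seeding, 75 min 37 °C dye, 30 min RT | Evaluation: % activation from peak over basal fluorescence ratio, DMSO-to-PEA scaled | Technique: Kinetic Fluo-8 calcium fluorescence | Benchmarks: Low control DMSO, high control PEA (EC100)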
OXTR agonist = human OXTR agonists, primary screen, fluorescence, CHO-OTR cells, Fluo-8 calcium | Oxytocin receptor (Homo sapiens), P30559 | Fluo-8 calcium fluorescence; normalized: DMSO 0%, oxytocin 100% | activation, % at 3 µM | hit rate 0.32% among 320,000 | AID 2435, 2010;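 active = activation above the mean of all tested compounds plus 3 SD, cutoff set per screening run, cut at about 20% in these data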;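 note: peak over basal fluorescence ratio from a 100 s FLIPR kinetic read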
Target sequence (P30559 whole entry, looked up): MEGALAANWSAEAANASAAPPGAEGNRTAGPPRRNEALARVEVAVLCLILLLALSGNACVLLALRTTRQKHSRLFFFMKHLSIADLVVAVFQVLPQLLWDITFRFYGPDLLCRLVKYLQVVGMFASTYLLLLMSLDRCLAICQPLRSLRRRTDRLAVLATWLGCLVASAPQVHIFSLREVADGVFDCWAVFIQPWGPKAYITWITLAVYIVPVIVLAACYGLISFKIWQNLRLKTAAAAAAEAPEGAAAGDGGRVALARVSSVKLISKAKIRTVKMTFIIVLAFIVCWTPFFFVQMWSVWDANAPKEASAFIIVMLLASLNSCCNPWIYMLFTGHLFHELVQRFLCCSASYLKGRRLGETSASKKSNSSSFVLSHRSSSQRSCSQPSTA
OXTR potentiate = human OXTR potentiators, primary screen, fluorescence, CHO-OTR cells, Fluo-8 calcium. hit rate 0.061% among 320,000. activation, % at 3 µM. Oxytocin receptor (Homo sapiens), P30559. Fluo-8 calcium fluorescence, potentiator mode; 0% = oxytocin EC15, 100% = EC100;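 active = activation above that plate's cutoff, the mean activation of tested compounds plus 3 SD, cut at about 6.6% in these data, passing the limit was not always enough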;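 note: 100% uses oxytocin at 75 nM as the full agonist control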
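System: human OTR in CHO cells; Also added: sub-maximal oxytocin, roughly EC15; Timing: compound 6 min at room temperature before oxytocin, 100 s read; Technique: Fluo-8 intracellular calcium fluorescence, ex 470-495, em 515-575 nm; Controls: oxytocin EC15 low and EC100 high; Replication: singlicate.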
TAAR1 antag = human TAAR1 antagonists, primary screen, Fluo-8 calcium fluorescence, CHO RD-HGA16 cells; Trace amine-associated receptor 1 (Homo sapiens), Q96RJ0; antagonist; inhibition, % at 3 µM; hit rate 1.5% among 360,000;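 active = inhibition above a per-plate cutoff, the mean inhibition of test compounds on that plate plus 3 SD, cut at about 49% in these data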;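 note: 0% = DMSO plus EC80 beta-PEA response and 100% = DMSO alone without agonist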
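Test system – hTAAR1-expressing CHO RD-HGA16 cells, Gα16-coupled · Reagent – β-PEA at EC80 concentration, post-compound challenge · Compound dosing – 3 µM, single point · Timing – 140 s kinetic read after compound, 140 s after agonist · Detection – Fluo-8 intracellular calcium dye fluorescence, real-time kinetic reads · Control set – DMSO and EC80 PEA controls · Repeats – n of 1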
V1aR counter = agonists of human V1a receptor, primary screen, counter-screen for OXTR agonist project, fluorescence, CHO-V1R cells; Vasopressin V1a receptor (Homo sapiens), P37288; Fluo-8 calcium fluorescence, agonist mode; 0% DMSO, 100% 3 nM vasopressin; activation, % at 3 µM; hit rate 0.25% among 320,000; AID 2797, 2010;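 active = activation above the mean activation of all tested compounds plus 3 SD, per screening run, cut at about 20% in these data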;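 note: signal is peak over basal fluorescence ratio across a 100 second FLIPR read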
nonsel antag count = nonselective antagonists in TAAR1 counter-screen cells, counter-screen for hTAAR1 antagonist project, cell-based, fluorescence, calcium | AID 651780, 2012 | counterscreen cell line, antagonist mode | shares compounds with TAAR1 antag | inhibition, % at 3 µM | hit rate 77% among 2,400; in the data active = inhibition above about 22%;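 note: CHO-Ga16 host cells stimulated with ATP at an EC80 level; 0% = agonist EC80 plus vehicle and 100% = vehicle without agonist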
TAAR1 antag conf = human TAAR1 antagonists, retest of hits, confirmation, cell-based, fluorescence. hit rate 40% among 2,400. TAAR1-expressing cells, fluorescence antagonist read-out. inhibition, % at 3 µM. shares compounds with TAAR1 antag. AID 651785, 2012; in the data active = inhibition above about 49%;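 note: CHO-Ga16 host cells challenged with agonist PEA near its EC80; 0% = agonist at EC80 plus vehicle and 100% = vehicle with no agonist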
Ga16 ag counter = calcium activation in Ga16-expressing cells, counter-screen for TAAR1 antagonist project, cell-based, fluorescence. shares compounds with TAAR1 antag. agonist counterscreen. activation, % at 3 µM. hit rate 18% among 2,400; in the data active = activation above about 12%;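 note: 0% = vehicle wells and 100% = saturating stimulus response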
TAAR1 ag counter = TAAR1 activation by candidate antagonists – cell-based, fluorescence, counter-screen for TAAR1 antagonist project; shares compounds with TAAR1 antag; hTAAR1 cell line, agonist mode; activation, % at 3 µM; hit rate 2% among 2,400; AID 651955, 2012; in the data active = activation above about 37%;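 note: CHO cells stably expressing TAAR1 with calcium dye readout; 0% = DMSO vehicle and 100% = full agonist response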
* marks the source's active call; other numbers are inactive results; . = no result shown. Sampled rows, rich in hits. Any-hit rate of the full collection: about 2.3%.

SMILES	TAAR1 agonist	OXTR agonist	OXTR potentiate	TAAR1 antag	V1aR counter	nonsel antag count	TAAR1 antag conf	Ga16 ag counter	TAAR1 ag counter
COC(=O)C1=C(C)N(Cc2ccc(F)cc2)C(=S)NC1c1ccccc1 (configuration not stated)	-1	.	.	44	.	.	.	.	.
O=C(Nc1c2c(nn1-c1ccccc1)CS(=O)C2)c1ccc(S(=O)(=O)N2CCOCC2)cc1 (configuration not stated)	2	1	-1	51*	1	5	0	2	7
COc1ccc([C@H]2CC(=O)C=C(c3ccccc3Oc3ccccc3)C2)cc1	8	3	-8	50*	2	11	17	1	2
CC1CCN(c2ccc(C(=O)Nc3ccc4c(c3)OCO4)cc2[N+](=O)[O-])CC1	0	-2	-2	51*	-1	29*	51*	2	3
NC(=O)c1nsc(C(=O)N(c2ccccc2)C(C(=O)NCc2ccc(F)cc2)c2ccc(O)cc2)c1N (configuration not stated)	30	4	-10	74*	6	38*	64*	14*	19
O=C(CC[C@H]1O[C@@H](n2ccc(=O)[nH]c2=O)[C@H](O)[C@@H]1O)NCCN1CCOCC1	2	.	.	-14	.	.	.	.	.
[O-][n+]1ccccc1C(O)CSc1ccccc1 (configuration not stated)	0	.	.	-4	.	.	.	.	.
COCCN(CCOC)C(=O)[C@H](CCc1ccccc1)NC(=O)[C@H]1O[C@@H](n2cnc3c(N)ncnc32)[C@H](O)[C@@H]1O	0	.	.	-7	.	.	.	.	.
Cc1ccc(NC(=O)CCc2ccccc2)cc1S(=O)(=O)N1CCOCC1	4	2	-4	-3	1	.	.	.	.
COc1cccc(N2C(=O)C3ON(c4ccccc4)C(c4cccs4)C3C2=O)c1 (configuration not stated)	2	-1	-8	54*	0	24*	41	7	8
COC(=O)CN(c1ccc(OC)cc1)S(=O)(=O)c1ccc(OC)c(OC)c1	5	0	-8	-4	2	.	.	.	.
CN1C(=O)CSc2ccc(NC(=O)Nc3ccccn3)cc21	16	-2	0	70*	2	21	49*	8	7
COc1ccc(OCC(=O)Nc2cccc(-c3nc4ccccc4[nH]3)c2)cc1	16	8	-11	48	5	.	.	.	.
Cc1cc(C)c(NC(=O)COC(=O)COc2ccc3c(C)cc(=O)oc3c2)c(Cl)c1	-2	-2	9	-18	-2	.	.	.	.
Cc1cc(OCC(=O)OCC(=O)N(C)c2c(N)n(Cc3ccccc3)c(=O)[nH]c2=O)ccc1Cl	0	0	0	-5	0	.	.	.	.
Cc1ccc(S(=O)(=O)N2CCC(C(=O)Nc3ccc(S(=O)(=O)N4CCCC4)cc3)CC2)cc1C	2	-1	-13	14	0	.	.	.	.
CC1(C)N=C(SCC(=O)Nc2ccc(Cl)cc2)C(c2ccc(Cl)cc2)=N1	7	-1	-13	68*	2	27*	48	5	-1
Cc1ccc(OCC(=O)N(C)CC(=O)Nc2ccc(Cl)c(C(F)(F)F)c2)c([N+](=O)[O-])n1	3	1	-4	8	3	.	.	.	.
CC1(c2nnnn2-c2ccc3c(c2)OCCO3)CCC(=O)N1C1CC1 (configuration not stated)	2	.	.	-11	.	.	.	.	.
c1ccc(CN2CCC3CC2c2cc(N4CCOCC4)ccc23)cc1 (configuration not stated)	1	.	.	-17	.	.	.	.	.
C=CCN1[C@@H](C)[C@@H](c2ccccc2)Oc2c(Cl)cccc2S1(=O)=O	-2	.	.	-21	.	.	.	.	.
Cc1ccc(C)c(N2CCN(C(=O)CCc3nc(-c4ccccc4F)no3)CC2)c1	8	.	.	64*	.	18	40	7	10
C#CCN(C[C@@H](CC(C)C)NC(=O)OC(C)(C)C)S(=O)(=O)c1ccc(Br)cc1F	2	.	.	51*	.	16	16	3	2
O=C(CCc1ccccc1)N/N=C/c1cccc(O)c1	-1	1	-5	3	0	.	.	.	.
Cc1c(C(=O)NCc2ccccc2)oc2ccc(S(=O)(=O)N3CCC4(CC3)OCCO4)cc12	18	1	-7	23	4	.	.	.	.
SMILES	TAAR1 agonist	OXTR agonist	OXTR potentiate	TAAR1 antag	V1aR counter	nonsel antag count	TAAR1 antag conf	Ga16 ag counter	TAAR1 ag counter
C=CCNC(=O)/C(=C\C=C\c1ccccc1)NC(=O)c1ccccc1Cl	13	0	-10	62*	0	25*	36	6	7
Nc1nc(NCC2CCCO2)nc(NCC2CCCO2)c1[N+](=O)[O-] (configuration not stated)	3	-1	-3	14	0	.	.	.	.
COCCN(Cc1ccccc1)C(=O)c1ccc2c(=O)n3c(nc2c1)CCC3	2	0	-1	-23	1	.	.	.	.
CCOc1ccc(OCC)c(NC(=O)Nc2ccc3c(c2)N(C)C(=O)CS3)c1	4	-2	0	56*	2	22*	28	5	0
Cc1ccc(C)c(NC(=O)/C(C#N)=C/c2cn(CC(=O)NCc3ccco3)c3ccccc23)c1	2	1	-8	103*	-1	6	12	7	6
COC(=O)CCN(Cc1cccc(OC)c1OC)S(=O)(=O)c1ccccc1Br	0	.	.	-17	.	.	.	.	.
C=CC[C@@H](Cc1ccc(F)cc1)C(=O)OC[C@H]1CCCN1C(=O)[C@@H](CC=C)CC(=O)N[C@H](CO)Cc1ccccc1	22	-2	-1	81*	4	41*	43	13*	7
O=C(Nc1nc2ccsc2c(=O)s1)c1ccco1	1	-1	4	-4	-1	.	.	.	.
Cc1cc(Br)c(OCc2ccc(C(=O)N/N=C/c3ccc[nH]3)cc2)c(Br)c1	.	-1	-6	.	2	14	.	3	.
CC(C)(C)NC(=O)C1c2ccccc2OCC(=O)N1Cc1ccco1 (configuration not stated)	0	.	.	5	.	.	.	.	.

From PubChem BioAssay
